# Test results as given in ChEMBL document CHEMBL1122251, “4-(Aminoalkyl)-7-hydroxy-2(3H)-indolones, a novel class of potent presynaptic dopamine receptor agonists” (J Med Chem, 1983).
# What was measured:
# Canis familiaris [1] = test: Tested in vivo for change in heart rate (HR) in dog after intravenous dose of 3 ug/kg; type: functional, Canis lupus familiaris
# Canis familiaris [2] = test: Tested in vivo for change in maximal arterial pressure (MAP) in dog after intravenous dose of 300 ug/kg; type: functional, Canis lupus familiaris, Artery
# Method in brief: (§1)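 Mean arterial blood pressure was recorded in dogs (N = 2) given the hydrobromide salt by intravenous infusion, dosed as (μg/kg)/min. Values are percent change from the control reading taken just before infusion. The minimum change counted as significant (p < 0.05) was ±5.2%.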
# Canis familiaris [3] = test: Tested in vivo for change in maximal arterial pressure (MAP) in dog after intravenous dose of 30 ug/kg; type: functional, Canis lupus familiaris, Artery; method in brief: as §1
# Canis familiaris [4] = test: Tested in vivo for change in heart rate (HR) in dog after intravenous dose of 30 ug/kg; type: functional, Canis lupus familiaris
# Canis familiaris [5] = test: Tested in vivo for change in maximal arterial pressure (MAP) in dog after intravenous dose of 3 ug/kg; type: functional, Canis lupus familiaris, Artery; method in brief: as §1
# Dopamine receptor [6] = test: Tested in vitro for dopamine agonist activity in rabbit ear artery after at a dose of 3 ug/kg; type: functional, tissue-based, Oryctolagus cuniculus
# Method in brief: (§2)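 Isolated perfused rabbit ear artery preparation, used to assess activation of presynaptic dopamine receptors.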
# Canis familiaris [7] = test: Tested in vivo for change in heart rate (HR) in dog after intravenous dose of 300 ug/kg; type: functional, Canis lupus familiaris
# Dopamine receptor [8] = test: Tested in vitro for dopamine agonist activity in rabbit ear artery after at a dose of 0.3 mg/kg; type: functional, Oryctolagus cuniculus; set-up: dose 0.3 mg/kg
# Canis familiaris [9] = test: Tested in vivo for change in heart rate (HR) in dog after intravenous dose of 30 (ug/kg)/min
# Canis familiaris [10] = test: Tested in vivo for change in maximal arterial pressure (MAP) in dog after intravenous dose of 30 (ug/kg)/min
# Canis familiaris [11] = test: Tested in vivo for change in maximal arterial pressure (MAP) in dog after intravenous dose of 30 mg/kg; type: functional, Canis lupus familiaris, Artery
# Dopamine receptor [12] = test: Tested in vitro for dopamine agonist activity in rabbit ear artery after at a dose of 3 mg/kg; type: functional, Oryctolagus cuniculus; method in brief: as §2
# Canis familiaris [13] = test: Tested in vivo for change in heart rate(HR) in dog after intravenous dose of 3 mg/kg; type: functional, Canis lupus familiaris
smiles,measurement,setting,value
NCCc1ccc(O)c2c1CC(=O)N2,Change,Canis familiaris [1],-2.9%
same,Change,Canis familiaris [2],62.6%
same,Change,Canis familiaris [3],-16.1%
same,Change,Canis familiaris [4],-2.9%
same,Change,Canis familiaris [5],-10.6%
same,EC50,Dopamine receptor [6],116 nM
same,Change,Canis familiaris [7],-15.8%
CCCN(CCC)CCc1ccc(O)c2c1CC(=O)N2 [SKF-89124A],EC50,Dopamine receptor [8],1.8 nM
same,Change,Canis familiaris [9],-6.9%
same,Change,Canis familiaris [10],28.4%
same,Change,Canis familiaris [11],28.4%
C=CCN1CCc2c(cc(O)c(O)c2Cl)C(c2ccc(O)cc2)C1 (stereo unspecified),EC50,Dopamine receptor [8],122 nM
CCCN(CCC)CCc1ccc(O)c(O)c1,EC50,Dopamine receptor [12],80 nM
same,Change,Canis familiaris [10],-21.9%
same,Change,Canis familiaris [13],1.5%
same,Change,Canis familiaris [11],-17.7%
